Activity calls are given as the source filed them. The calls are words filed in the database; no cut-off is given here.
Assays:
Rattus norvegicus [1] = species on record: Rattus norvegicus; experiment: Induction of mitochondrial dysfunction in rat liver mitochondria assessed as decrease in mitochondrial redox level at 10 uM after 15 mins by absorption spectrophotometric analysis in presence of 50 uM Ca2+; type: functional; set-up: scale not given: the % may be the effect or the level left
How it was run: (§1)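 Mitochondrial protein thiol oxidation assayed per Santos et al. after 15 min incubation of rat liver mitochondria (1 mg protein/mL, 20 °C, succinate/rotenone standard medium). Results as % reduced thiols, mean ± SD, four independent experiments.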

Rattus norvegicus [2] = species on record: Rattus norvegicus; experiment: Induction of mitochondrial dysfunction in Ca2+-stimulated rat liver mitochondria assessed as decrease in mitochondrial redox level at 10 uM after 15 mins by absorption spectrophotometric analysis in presence of ADP; type: functional; how it was run: as §1
Rattus norvegicus [3] = species on record: Rattus norvegicus; experiment: Induction of mitochondrial dysfunction in rat liver mitochondria assessed as decrease in mitochondrial redox level at 100 uM after 15 mins by absorption spectrophotometric analysis; type: functional; set-up: scale not given: the % may be the effect or the level left; how it was run: as §1
Rattus norvegicus [4] = species on record: Rattus norvegicus; experiment: Hepatoprotective activity in rat liver mitochondria assessed as change in mitochondrial pyridine nucleotide redox level at 100 uM after 15 mins by fluorometric analysis in presence of Ca2+
HeLa = experiment: Cytotoxicity against human HeLa cells after 72 hrs by trypan blue assay; type: functional, cell-based
How it was run: (§2)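 Cells seeded at 4 × 10^4 per well, grown 24 h, then given fresh medium with a range of concentrations and kept a further 72 h at 37 °C in 5% CO2. Viability was read by trypan blue count. IC50 is the concentration giving 50% fewer cells than control cultures, as mean ± SD of at least four experiments. HeLa were grown in F-12 with 10% heat-inactivated FCS; A-431 and HepG2 in DMEM with 10% FBS.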

Rattus norvegicus [5] = species on record: Rattus norvegicus; experiment: Induction of mitochondrial dysfunction in rat liver mitochondria assessed as decrease in membrane potential at 5 uM by spectrophotometric analysis in presence of 50 uM Ca2+; type: functional; settings: TDE = time-dependent effect
How it was run: (§3)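 Membrane potential (ΔΨ) derived from TPP+ distribution across the inner membrane, measured with a TPP+-selective electrode. Ca2+ 50 μM where indicated; cyclosporin A 1 μM where indicated.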

Rattus norvegicus [6] = species on record: Rattus norvegicus; experiment: Hepatoprotective activity in rat liver mitochondria assessed as inhibition of Ca2+-induced mitochondrial swelling at > 20 uM by spectrophotometric analysis; type: functional
How it was run: (§4)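 Absorbance change at 540 nm of rat liver mitochondrial suspensions (1 mg protein/mL, 20 °C, succinate/rotenone energized, 250 mM sucrose, 10 mM HEPES pH 7.4, 1 mM phosphate); a fall in absorbance taken as swelling. Ca2+ at 50, 70 or 90 μM as specified, or omitted. Runs repeated at least four times.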

Rattus norvegicus [7] = species on record: Rattus norvegicus; experiment: Induction of mitochondrial dysfunction in rat liver mitochondria assessed as decrease in membrane potential at 10 uM by spectrophotometric analysis in presence of 50 uM Ca2+; type: functional; settings: TDE = time-dependent effect; how it was run: as §3
Rattus norvegicus [8] = species on record: Rattus norvegicus; experiment: Induction of mitochondrial dysfunction in rat liver mitochondria assessed as increase in colloid-osmotic swelling at 10 uM by spectrophotometric analysis in presence of 50 uM Ca2+; type: functional; how it was run: as §4
Rattus norvegicus [9] = species on record: Rattus norvegicus; experiment: Hepatoprotective activity in rat liver assessed as inhibition of colloid-osmotic mitochondrial swelling at 100 uM by spectrophotometric analysis in presence of 90 uM Ca2+; settings: Mitochondria
Rattus norvegicus [10] = species on record: Rattus norvegicus; experiment: Induction of mitochondrial dysfunction in rat liver mitochondria assessed as decrease in mitochondrial redox level at 100 uM after 15 mins by absorption spectrophotometric analysis in presence of 50 uM Ca2+; type: functional; set-up: scale not given: the % may be the effect or the level left; how it was run: as §1
Rattus norvegicus [11] = species on record: Rattus norvegicus; experiment: Induction of mitochondrial dysfunction in rat liver mitochondria assessed as apoptosis inducing factor release at 100 uM after 15 mins by Western blot analysis in presence of Ca2+; type: functional
How it was run: (§5)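 Mitochondria (1 mg protein/mL) held 15 min at 20 °C in standard succinate/rotenone medium with or without Ca2+, then centrifuged 13000g, 10 min, 4 °C. Supernatants concentrated, resolved by SDS-PAGE (15% for cyt c, 10% for AIF) and immunoblotted with mouse anti-cyt c or rabbit anti-AIF.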

Rattus norvegicus [12] = species on record: Rattus norvegicus; experiment: Induction of mitochondrial dysfunction in rat liver mitochondria assessed as increase in mitochondrial swelling at < 20 uM by spectrophotometric analysis in presence of 70 uM Ca2+; type: functional; how it was run: as §4
Rattus norvegicus [13] = species on record: Rattus norvegicus; experiment: Induction of mitochondrial dysfunction in rat liver mitochondria assessed as increase in colloid-osmotic swelling at 10 to 100 uM by spectrophotometric analysis; type: functional; how it was run: as §4
Rattus norvegicus [14] = species on record: Rattus norvegicus; experiment: Induction of mitochondrial dysfunction in rat liver mitochondria assessed as blockage of Ca2+ release at 100 uM by spectrophotometric analysis; type: functional; settings: in the assay text read “Ca2+ accumulation” for “Ca2+ release”
How it was run: (§6)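 Ca2+ movements in rat liver mitochondria (1 mg protein/mL, 20 °C, succinate/rotenone medium) exposed to 70 μM Ca2+; Ca2+ in mitochondrial pellets measured by atomic absorption spectroscopy, uptake expressed per mg protein.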

Rattus norvegicus [15] = species on record: Rattus norvegicus; experiment: Induction of mitochondrial dysfunction in rat liver mitochondria assessed as increase in colloid-osmotic swelling at 10 uM by spectrophotometric analysis in presence of 50 uM Ca2+ and N-ethylmaleimide; type: functional
How it was run: (§7)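 Swelling read as the 540 nm absorbance decrease in succinate-energized rat liver mitochondria (1 mg protein/mL, 20 °C, pH 7.4 sucrose/HEPES medium) with 50 μM Ca2+. Added agents where indicated: 1 μM CsA, 5 μM bongkrekic acid, 1 mM ADP, 2 μM ruthenium red, 10 μM NEM, 1 mM DTE. At least five repeats.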

Rattus norvegicus [16] = species on record: Rattus norvegicus; experiment: Induction of mitochondrial dysfunction in rat liver mitochondria assessed as change in membrane potential by spectrophotometric analysis; type: functional
Rattus norvegicus [17] = species on record: Rattus norvegicus; experiment: Induction of mitochondrial dysfunction in rat liver mitochondria assessed as decrease in mitochondrial redox level at 10 uM after 15 mins by absorption spectrophotometric analysis; type: functional; set-up: scale not given: the % may be the effect or the level left; how it was run: as §1
Rattus norvegicus [18] = species on record: Rattus norvegicus; experiment: Induction of mitochondrial bioenergetics dysfunction in ADP-stimulated rat liver mitochondria assessed as decrease in oxygen consumption at 10 to 50 uM by using clark electrode; type: functional
How it was run: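 Isolated rat liver mitochondria (1 mg protein/mL), 20 °C, sucrose/HEPES pH 7.4 medium with 5 mM succinate plus 1.25 μM rotenone and 1 mM phosphate. O2 uptake followed with a Clark electrode; 300 μM ADP added to start state 3. RCI = V3/V4 (state 3 over state 4 rate). Five experiments.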

Rattus norvegicus [19] = species on record: Rattus norvegicus; experiment: Induction of mitochondrial dysfunction in rat liver mitochondria assessed as cytochrome c release at 100 uM after 15 mins by Western blot analysis; type: functional; how it was run: as §5
Rattus norvegicus [20] = species on record: Rattus norvegicus; experiment: Induction of mitochondrial dysfunction in rat liver mitochondria assessed as Ca2+ accumulation at 10 uM after 1 to 2 mins by spectrophotometric analysis; type: functional; how it was run: as §6
A-431 = experiment: Cytotoxicity against human A431cells after 72 hrs by trypan blue assay; type: functional, cell-based; settings: A-431, 72 h; how it was run: as §2
Rattus norvegicus [21] = species on record: Rattus norvegicus; experiment: Hepatoprotective activity in rat liver mitochondria assessed as inhibition of Ca2+-induced mitochondrial swelling at 100 uM by spectrophotometric analysis; type: functional; how it was run: as §4
Rattus norvegicus [22] = species on record: Rattus norvegicus; experiment: Hepatoprotective activity in rat liver assessed as increase in mitochondrial membrane potential at 100 uM by spectrophotometric analysis in presence of 50 uM Ca2+; type: functional; settings: Mitochondria; how it was run: as §3
Rattus norvegicus [23] = species on record: Rattus norvegicus; experiment: Induction of mitochondrial dysfunction in Ca2+-stimulated rat liver mitochondria assessed as decrease in mitochondrial redox level at 10 uM after 15 mins by absorption spectrophotometric analysis in presence of bongkrekic acid; type: functional; how it was run: as §1
Rattus norvegicus [24] = species on record: Rattus norvegicus; experiment: Induction of mitochondrial dysfunction in rat liver mitochondria assessed as increase in colloid-osmotic swelling at 10 uM by spectrophotometric analysis in presence of 50 uM Ca2+ and AdNT; type: functional; how it was run: as §7

Question: For `C/C(=C/CC[C@H](C)[C@@H]1CC[C@]2(C)C3=CC[C@H]4C(C)(C)[C@H](O)CC[C@]4(C)[C@H]3CC[C@@]12C)C(=O)O`, which Activity (Rattus norvegicus [1]) is on record?
Answer: 50%

Question: What about the Activity (Rattus norvegicus [2]) of the same molecule?
Answer: Active

Question: What about the Activity (Rattus norvegicus [3]) of the same molecule?
Answer: 25%

Question: And the Activity (Rattus norvegicus [4])?
Answer: Active

Question: What about the IC50 (HeLa) of the same molecule?
Answer: 28.9 µM

Question: And the Activity (Rattus norvegicus [5])?
Answer: tde

Question: What about the Activity (Rattus norvegicus [6]) of the same molecule?
Answer: Active

Question: What about the Activity (Rattus norvegicus [7]) of the same molecule?
Answer: tde

Question: What about the Activity (Rattus norvegicus [8]) of the same molecule?
Answer: Active

Question: And the inhibition (Rattus norvegicus [9])?
Answer: Active

Question: What about the Activity (Rattus norvegicus [10]) of the same molecule?
Answer: 25%

Question: What about the Activity (Rattus norvegicus [11]) of the same molecule?
Answer: inactive

Question: And the Activity (Rattus norvegicus [12])?
Answer: Active

Question: What about the Activity (Rattus norvegicus [13]) of the same molecule?
Answer: inactive

Question: And the Activity (Rattus norvegicus [14])?
Answer: Active

Question: And the Activity (Rattus norvegicus [15])?
Answer: inactive

Question: What about the Activity (Rattus norvegicus [16]) of the same molecule?
Answer: Dose-dependent effect

Question: And the Activity (Rattus norvegicus [17])?
Answer: 20%

Question: And the Activity (Rattus norvegicus [18])?
Answer: Active

Question: What about the Activity (Rattus norvegicus [19]) of the same molecule?
Answer: inactive

Question: What about the Activity (Rattus norvegicus [20]) of the same molecule?
Answer: inactive

Question: And the IC50 (A-431)?
Answer: 40 µM

Question: What about the inhibition (Rattus norvegicus [21]) of the same molecule?
Answer: Active

Question: What about the Activity (Rattus norvegicus [22]) of the same molecule?
Answer: Active

Question: And the Activity (Rattus norvegicus [23])?
Answer: Active

Question: And the Activity (Rattus norvegicus [24])?
Answer: inactive

Reference: ChEMBL document CHEMBL2034843, “3α-Hydroxymasticadienonic acid as an antiproliferative agent that impairs mitochondrial functions” (J Nat Prod, 2012)
